Measurements: ChEMBL document CHEMBL3352764, “Rational design of novel CYP2A6 inhibitors” (Bioorg Med Chem, 2014)

Assays:
[1] = target: T1, Cytochrome P450 2A6 (Homo sapiens, UniProt P11509); assay: Inhibition of human CYP2A6 in baculovirus-infected insect cell system using […] as substrate preincubated for 10 mins by fluorescence assay
T1 sequence (P11509 whole entry): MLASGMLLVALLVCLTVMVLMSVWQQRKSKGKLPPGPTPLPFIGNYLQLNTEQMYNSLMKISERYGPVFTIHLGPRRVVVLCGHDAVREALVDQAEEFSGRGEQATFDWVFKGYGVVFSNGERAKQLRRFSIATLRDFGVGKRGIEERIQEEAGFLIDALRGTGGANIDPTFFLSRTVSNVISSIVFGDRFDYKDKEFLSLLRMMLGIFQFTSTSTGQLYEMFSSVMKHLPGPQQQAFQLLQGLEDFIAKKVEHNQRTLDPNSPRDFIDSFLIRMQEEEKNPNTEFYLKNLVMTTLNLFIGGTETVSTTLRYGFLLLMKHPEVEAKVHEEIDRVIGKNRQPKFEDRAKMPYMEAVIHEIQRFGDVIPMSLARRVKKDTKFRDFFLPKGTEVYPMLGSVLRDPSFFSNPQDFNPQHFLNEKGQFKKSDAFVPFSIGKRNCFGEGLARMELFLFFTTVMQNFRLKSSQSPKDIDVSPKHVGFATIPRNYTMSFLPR
Outline: (§1)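 Coumarin 7-hydroxylation by baculovirus/insect-cell human CYP2A6. Reaction started with NADPH (final 0.33 mM) and preincubated 10 min at 37 °C. Stopped with 10% TCA, then 1.6 M glycine-NaOH added; 7-hydroxycoumarin fluorescence read at ex 355/em 450 nm. Blanks subtracted; activity as % of control; IC50 by nonlinear fitting.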

[2] = target: T1, Cytochrome P450 2A6; assay: Inhibition of human CYP2A6 in baculovirus-infected insect cell system using […] as substrate incubated for 30 mins prior to substrate addition measured after 10 mins by fluorescence assay; conditions: for inhibition (INH): human, 10 min
[3] = target: T2, CYP2A6 (Homo sapiens, UniProt P11509); assay: (§2) Irreversible inhibition of human CYP2A6 in baculovirus-infected insect cell system using […] as substrate incubated for 10 mins by fluorescence assay; conditions: human, probe coumarin (printed: coumarin 7)
T2 sequence (P11509 whole entry): T1 sequence (P11509 whole entry)
Outline: (§3)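 Inactivation: five inhibitor concentrations plus vehicle preincubated various times (including 0 min) with 5–20 pmol CYP2A6 and NADPH. Then diluted 10–40 fold into 50 mM Tris–HCl pH 7.4, 5 mM MgCl2, 10 µM coumarin, 0.3 mM NADPH, 10 min at 37 °C. Kobs from ln activity vs time; Kinact and Ki from double-reciprocal regression.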

[4] = target: T1, Cytochrome P450 2A6; assay: as §2; outline: as §3
[5] = target: T1, Cytochrome P450 2A6; assay: Competitive inhibition of human CYP2A6 in baculovirus-infected insect cell system assessed as nicotine metabolism after 15 mins
Outline: (§4)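 Nicotine oxidation by expressed CYP2A6 (with P450 reductase and cytochrome b5): 10 pmol CYP and 10 pmol b5/ml, 1 mM NADPH, 50 µl cytosol, 50 mM Tris–HCl pH 7.4, 37 °C, 15 min. Stopped with 4% v/v Na2CO3; 5-methylcotinine internal standard; nicotine and metabolites quantified by HPLC. Drug concentrations expressed as free base.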

[6] = target: T1, Cytochrome P450 2A6; assay: Inhibition of human CYP2A6 in baculovirus-infected insect cell system using […] as substrate in presence of mouse liver cytosolic fraction by fluorescence assay
[7] = target: T1, Cytochrome P450 2A6; assay: Irreversible inhibition of human CYP2A6 in baculovirus-infected insect cell system assessed as nicotine metabolism after 15 mins; outline: as §4
[8] = target: T1, Cytochrome P450 2A6; assay: Reversible inhibition of human CYP2A6 in baculovirus-infected insect cell system using […] as substrate preincubated for 10 mins by fluorescence assay; outline: as §1
[9] = target: T1, Cytochrome P450 2A6; assay: Mixed-type inhibition of human CYP2A6 in baculovirus-infected insect cell system assessed as nicotine metabolism after 15 mins; outline: as §4

Row | SMILES | IC50 [1] | inhibition (INH) [2] | further results
1 | O=Cc1ccc2occc2c1 | 400 nM | – | Ki [1]: 70 nM; IC50 [2]: 50 nM; kinact at 10 min [3]: 0.00133 s⁻¹; Ki ([4]; read-out: Ki): 2400 nM; Ki [5]: 5500 nM; inhibition (INH) [6]: Not Active
2 | CN(C)Cc1cc2cnccc2s1 | 1400 nM | Active | Ki [1]: 600 nM; Ki [5]: 500 nM; inhibition (INH) [8]: Active
3 | Cc1cc2cc(N)ccc2[nH]1 | 34000 nM | Active | –
4 | O=Cc1cc2cnccc2s1 | 300 nM | Active | Ki [1]: 70 nM; Ki [5]: 1100 nM; inhibition (INH) [8]: Active; inhibition (INH) [6]: Not Active
5 | O=Cc1ccc2sccc2c1 | 900 nM | Active | –
6 | NCc1csc2ccc(Br)cc12 | 700 nM | Active | Ki [1]: 200 nM; Ki [9]: 800 nM; inhibition (INH) [8]: Active
7 | CNCc1cc2cnccc2s1 | 1500 nM | Active | –
8 | Cc1ccc2sc(C=O)cc2c1 | 3400 nM | Active | –
9 | N#Cc1csc2ccc(Cl)cc12 | 41000 nM | Active | –
10 | CCc1ccc(C#N)cc1 | 7400 nM | – | –
11 | NC(=S)c1csc2ccncc12 | 6600 nM | Active | –
12 | Cc1ccc(C#N)cc1 | 8100 nM | – | –
13 | O=Cc1cc2cccnc2s1 | 8000 nM | – | IC50 [2]: 400 nM; kinact at 10 min [3]: 0.00133 s⁻¹; Ki ([4]; read-out: Ki): 2400 nM
14 | O=Cc1ccc2cc[nH]c2c1 | 1500 nM | Active | –
15 | Cc1csc2ccc(Cl)cc12 | 88000 nM | Active | –
16 | NCc1cc2ccncc2s1 | 5200 nM | Active | –

Row | SMILES | IC50 [1] | inhibition (INH) [2] | further results
17 | O=C(Cl)c1csc2ccccc12 | 270000 nM | – | –
18 | O=Cc1csc2ccc(Br)cc12 | 5000 nM | – | IC50 [2]: 500 nM; Ki ([4]; read-out: Ki(app)): 1500 nM
19 | NCc1cc2cnccc2s1 | 1000 nM | Active | –
20 | O=Cc1ccc2[nH]ccc2c1 | 400 nM | Active | Ki [1]: 70 nM; Ki [5]: 1800 nM; inhibition (INH) [6]: Not Active
21 | N#CCc1csc2ccc(Cl)cc12 | 51000 nM | Active | –
22 | CNCc1cc2cccnc2s1 | 2200 nM | Active | Ki [1]: 800 nM
23 | OCc1csc2ccccc12 | 37000 nM | Active | –
24 | O=Cc1cc2ccncc2s1 | 400 nM | Active | Ki [1]: 60 nM; Ki [5]: 4200 nM; inhibition (INH) [6]: Not Active
25 | Cn1ccc2cc(C=O)ccc21 | 680 nM | Active | –
26 | Cn1ccc2ccc(C=O)cc21 | 8400 nM | Active | –
27 | O=Cc1cccc2ccsc12 | 11000 nM | Active | –
28 | Brc1ccc2[nH]ccc2c1 | 7400 nM | Active | –
29 | O=Cc1c[nH]c2cc(Br)ccc12 | 57000 nM | Active | Ki [1]: 3300 nM
30 | NCc1csc2ccc(Cl)cc12 | 400 nM | Active | Ki [1]: 90 nM; Ki [9]: 6000 nM
31 | O=Cc1c[nH]c2cccc(Br)c12 | 12000 nM | Active | Ki [1]: 8600 nM

Second part, led by results:

Row | IC50 [1] | inhibition (INH) [2] | SMILES | further results
32 | 72000 nM | – | O=Cc1cc2cc(Br)ccc2o1 | –
33 | < 100000 nM | – | OCc1cc2cc(Br)ccc2o1 | –
34 | 1600 nM | – | N#Cc1ccc2occc2c1 | Ki [1]: 100 nM; IC50 [2]: 600 nM; kinact at 10 min [3]: 0.00133 s⁻¹; Ki ([4]; read-out: Ki): 2400 nM; Ki [7]: 200 nM
35 | 3200 nM | – | O=Cc1cc2ccccc2s1 | IC50 [2]: 800 nM; Ki ([4]; read-out: Ki(app)): 130 nM
36 | 11000 nM | – | O=Cc1cc2ccccc2[nH]1 | IC50 [2]: 1800 nM; kinact at 10 min [3]: 0.00133 s⁻¹; Ki ([4]; read-out: Ki): 2400 nM
37 | < 100000 nM | – | O=CCc1coc2ccccc12 | –
38 | < 100000 nM | – | NCc1cc2cc(Br)ccc2o1 | –
39 | 79000 nM | Active | O=Cc1c[nH]c2ccccc12 [3-FORMYLINDOLE] | Ki [1]: 11000 nM
40 | 52000 nM | – | N#Cc1cc2ccccc2o1 | –
41 | 17000 nM | – | O=Cc1cc2ccccc2o1 | –
42 | 18000 nM | Active | OCc1cc2ccccc2s1 | –
43 | 500 nM | Active | CNCc1cc2ccccc2s1 | –
44 | – | Active | NCc1cc2ccccc2s1 | Ki [1]: 10 nM
45 | 140000 nM | – | Brc1cc2ccccc2o1 | –
